≈ marks a conversion by molar mass, not a printed value.
What was measured:
PC-3 = assay: Cytotoxicity against human PC3 cells by MTT assay; format: functional; details: for EC50: Homo sapiens, PC-3, read-out: ED50 (the source's name)
Summary of the method: (§1)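 Human solid tumour lines tested at the Purdue Cancer Center cell culture laboratory using a standard MTT viability method, with adriamycin run as the control substance.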

A549 = assay: Cytotoxicity against human A549 cells by MTT assay; format: functional; details: for EC50: Homo sapiens, A549, read-out: ED50 (the source's name); summary of the method: as §1
A-431 = assay: Cytotoxicity against human A431 cells by MTT assay; format: functional; details: for EC50: Homo sapiens, A-431, read-out: ED50 (the source's name); summary of the method: as §1
SK-MEL-5 = assay: Cytotoxicity against human SK-MEL-5 cells by MTT assay; format: functional; details: for EC50: Homo sapiens, SK-MEL-5, read-out: ED50 (the source's name); summary of the method: as §1
SK-OV-3 = assay: Cytotoxicity against human SKOV3 cells by MTT assay; format: functional; details: for EC50: Homo sapiens, SK-OV-3, read-out: ED50 (the source's name); summary of the method: as §1
MCF7 = assay: Cytotoxicity against human MCF7 cells by MTT assay; format: functional; details: for EC50: Homo sapiens, MCF7, read-out: ED50 (the source's name); summary of the method: as §1
A498 = assay: Cytotoxicity against human A498 cells by MTT assay; format: functional; details: for EC50: Homo sapiens, A498, read-out: ED50 (the source's name); summary of the method: as §1
HT-29 = assay: Cytotoxicity against human HT-29 cells by MTT assay; format: functional; details: for EC50: Homo sapiens, HT-29, read-out: ED50 (the source's name); summary of the method: as §1
[1] = Inhibition of bovine brain tubulin polymerization by turbidity assay; design: species or system Bos taurus
Summary of the method: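 Microtubule protein isolated from bovine brain, 1 mg/ml, with 1 mM GTP and graded inhibitor concentrations. Turbidity increase read at 340 nm over 30 min at 37°. Positive control contained MTP plus GTP; negative control contained MTP only.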

[2] = Inhibition of bovine brain tubulin polymerization by sedimentation assay; design: species or system Bos taurus
Summary of the method: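 Microtubule protein from bovine brain (1 mg/ml) with 1 mM GTP and varying inhibitor levels, incubated 30 min at 37°. Microtubules pelleted at 100,000 g for 5 min. Supernatant protein measured by BCA. Sedimented protein calculated relative to the positive control (MTP+GTP) and negative control (MTP alone).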

| IC50 [1] [µM] | IC50 [2] [µM] | Structure (SMILES) | EC50 (PC-3) [µg/mL] | ED50 (A549) | EC50 (A-431) [µg/mL] | ED50 (SK-MEL-5) | EC50 (SK-OV-3) [µg/mL] | EC50 (MCF7) [µg/mL] | EC50 (A498) [µg/mL] | ED50 (HT-29) | ED50 (PC-3) | ED50 (A-431) [×10⁻⁶ ug/ml] | ED50 (SK-OV-3) | ED50 (MCF7) | ED50 (A498) | EC50 (A549) [µg/mL] | EC50 (SK-MEL-5) [µg/mL] | EC50 (HT-29) [µg/mL] |
| --- | --- | --- | --- | --- | --- | --- | --- | --- | --- | --- | --- | --- | --- | --- | --- | --- | --- | --- |
| 0.8 | 1 | COc1cc([C@@H]2c3cc4c(cc3C[C@H]3COC(=O)[C@@H]32)OCO4)cc2c1OCO2 [AUSTROBAILIGNAN 1] | – | 3.9 ×10⁻⁶ ug/ml | – | 3 ×10⁻⁷ ug/ml | – | – | – | 3.7 ×10⁻⁶ ug/ml | 3.3 ×10⁻⁶ ug/ml | 3.6 | 2.7 ×10⁻⁶ ug/ml | 5.2 ×10⁻⁵ ug/ml | 3.2 ×10⁻⁶ ug/ml | – | – | – |
| 40 | 45 | COc1cc([C@@H]2c3cc4c(cc3C[C@H]3COC(=O)[C@H]32)OCO4)cc2c1OCO2 | 3.1 (≈ 8.11 µM) | – | 0.96 (≈ 2.51 µM) | – | 0.832 (≈ 2.18 µM) | 4.1 (≈ 10.7 µM) | 0.76 (≈ 1.99 µM) | – | – | – | – | – | – | 0.46 (≈ 1.2 µM) | 0.77 (≈ 2.01 µM) | 0.1 (≈ 0.262 µM) |

Further lines, the compound ahead of its results:

| Structure (SMILES) | IC50 [1] [µM] | IC50 [2] [µM] | EC50 (PC-3) [µg/mL] | ED50 (A549) | EC50 (A-431) [µg/mL] | ED50 (SK-MEL-5) | EC50 (SK-OV-3) [µg/mL] | EC50 (MCF7) [µg/mL] | EC50 (A498) [µg/mL] | ED50 (HT-29) | ED50 (PC-3) | ED50 (A-431) [×10⁻⁶ ug/ml] | ED50 (SK-OV-3) | ED50 (MCF7) | ED50 (A498) | EC50 (A549) [µg/mL] | EC50 (SK-MEL-5) [µg/mL] | EC50 (HT-29) [µg/mL] |
| --- | --- | --- | --- | --- | --- | --- | --- | --- | --- | --- | --- | --- | --- | --- | --- | --- | --- | --- |
| COc1cccc2c1C(=O)c1c(O)c3c(c(O)c1C2=O)C[C@@](O)(C(=O)CO)C[C@@H]3O[C@H]1C[C@H](N)[C@H](O)[C@H](C)O1 [DOXORUBICIN] | – | – | 0.01 (≈ 0.0184 µM) | 3.1 ×10⁻⁴ ug/ml | 0.012 (≈ 0.0221 µM) | 2.8 ×10⁻⁴ ug/ml | 0.0025 (≈ 0.0046 µM) | 0.02 (≈ 0.0368 µM) | 0.0032 (≈ 0.00589 µM) | 5.6 ×10⁻⁴ ug/ml | – | – | – | – | – | – | – | – |
| COc1cc([C@@H]2c3cc4c(cc3[C@H](O)[C@H]3COC(=O)[C@H]23)OCO4)cc(OC)c1OC [PODOFILOX] | 0.6 | 1 | – | 7.7 ×10⁻⁸ ug/ml | – | 4.1 ×10⁻⁸ ug/ml | – | – | – | 4.7 ×10⁻⁸ ug/ml | 1.2 ×10⁻⁷ ug/ml | 1.1 | 4.2 ×10⁻⁵ ug/ml | 1.1 ×10⁻⁶ ug/ml | 3.4 ×10⁻⁷ ug/ml | – | – | – |
| COc1cc(-c2c3c(cc4cc5c(cc24)OCO5)COC3=O)cc2c1OCO2 | 5 | 20 | 0.15 (≈ 0.396 µM) | – | 0.18 (≈ 0.476 µM) | – | 0.0067 (≈ 0.0177 µM) | 9.7 (≈ 25.6 µM) | 0.078 (≈ 0.206 µM) | – | – | – | – | – | – | 0.049 (≈ 0.13 µM) | 0.0035 (≈ 0.00925 µM) | 0.29 (≈ 0.767 µM) |
